This is an account of results in ChEMBL document CHEMBL1158388, “Preparation of spermine conjugates with acidic retinoids with potent ribonuclease P inhibitory activity” (Eur J Med Chem, 2009).

Molecules are shown by their SMILES. pKi: −log10 of the molar value.

A short description of this test: Inhibition of Dictyostelium discoideum AX2 RNase P by double reciprocal plot. The procedure, abridged:
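RNase P purified from D. discoideum wild-type cells; 37 °C reactions in buffer D (50 mM Tris/HCl pH 7.6, 10 mM NH4Cl, 5 mM MgCl2, 5 mM DTT) with 2–5 fmol in vitro labeled S. pombe pre-tRNASer transcript and 1.3 µg enzyme-fraction protein, 10% DMSO; stopped with formamide/EDTA dye. Ki from slopes of 1/v vs 1/[pre-tRNA] plots replotted against inhibitor concentration.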
As to `C/C(=C\c1ccc(C(=O)O)cc1)c1ccc2c(c1)C(C)(C)CCC2(C)C`, the pKi was 4.35. In the case of `CC1=C(/C=C/C(C)=C/C=C/C(C)=C/C(=O)NCCCNCCCCNCCCN)C(C)(C)CCC1` it was 5.62.

In the case of `CC1=C(/C=C/C(C)=C/C=C/C(C)=C/C(=O)N(CCCN)CCCCN(CCCN)C(=O)/C=C(C)/C=C/C=C(C)/C=C/C2=C(C)CCCC2(C)C)C(C)(C)CCC1`, the pKi was 5.96. To `COc1cc(C)c(/C=C/C(C)=C/C=C/C(C)=C/C(=O)O)c(C)c1C` [ACITRETIN] belongs 5.10. To `CCOC(=O)c1ccc(/C=C(\C)c2ccc3c(c2)C(C)(C)CCC3(C)C)cc1` [AROTINOID] belongs 2.36. To `CCS(=O)(=O)c1ccc(/C=C(\C)c2ccc3c(c2)C(C)(C)CCC3(C)C)cc1` [ETAROTENE] belongs 2.44; to `CC1=C(/C=C/C(C)=C/C=C/C(C)=C\C(=O)O)C(C)(C)CCC1` [ISOTRETINOIN], 4.70; to `COc1cc(C)c(/C=C/C(C)=C/C=C/C(C)=C/C(=O)NCCCNCCCCNCCCN)c(C)c1C` [N1-Acitretinylspermine], 5.61.

The compound `CC1=C(/C=C/C(C)=C/C=C/C(C)=C/CO)C(C)(C)CCC1` [RETINOL] showed a pKi of 2.83. Compared with the last compound, the pKi is 2.78 log units lower. To `CC1=C(/C=C/C(C)=C/C=C/C(C)=C/C(=O)O)C(C)(C)CCC1` [TRETINOIN] belongs 4.82.

One may read the pKi as −log10 of the Ki, conventionally taken in molar units. High values mean a small Ki, low ones a large Ki.
